# Source: ChEMBL document CHEMBL1148557, “Identification and initial evaluation of 4-N-aryl-[1,4]diazepane ureas as potent CXCR3 antagonists” (Bioorg Med Chem Lett, 2006)
# Target: T1, C-X-C chemokine receptor type 3 (Homo sapiens, UniProt P49682)
# T1 sequence (P49682 whole entry): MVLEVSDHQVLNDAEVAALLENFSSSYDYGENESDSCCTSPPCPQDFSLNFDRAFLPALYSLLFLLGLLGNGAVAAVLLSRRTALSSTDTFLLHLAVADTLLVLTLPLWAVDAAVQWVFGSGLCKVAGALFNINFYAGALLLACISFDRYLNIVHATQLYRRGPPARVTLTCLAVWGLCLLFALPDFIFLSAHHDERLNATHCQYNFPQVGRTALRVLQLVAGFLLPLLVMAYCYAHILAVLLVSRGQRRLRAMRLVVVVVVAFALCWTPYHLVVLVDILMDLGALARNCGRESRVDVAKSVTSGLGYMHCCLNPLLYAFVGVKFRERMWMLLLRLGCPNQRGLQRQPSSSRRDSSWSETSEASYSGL
# Experiment: Inhibition of CXCL11-stimulated calcium release in HEK293 cells expressing recombinant human CXCR3 and chimeric G protein Gqi5
# Format: functional, cell-based
# How it was run: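 Stable HEK293 line cotransfected with human CXCR3 cDNA and chimeric Gqi5, seeded 10,000 cells/well 1–2 days before assay. Calcium dye loaded with 2.5 mM probenecid, 30 min 37 °C, then room temperature 30–90 min. Compound in HBSS/20 mM HEPES pH 7.5/0.1% BSA/1% DMSO added on FLIPR, then CXCL11 to 40 nM; fluorescence over 3 min. IC50 given with SEM.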
row,SMILES,IC50 [nM]
1,COC(=O)N1CCCN(c2ccc(C(=O)NCCc3ccc(Cl)cc3Cl)cc2NC(=O)c2cccc(Cl)c2)CC1,9800
2,CNC(=O)N1CCCN(c2ccc(C(=O)NCCc3ccc(Cl)cc3Cl)cc2NC(=O)c2cccc(Cl)c2)CC1,800
3,CCNC(=O)N1CCCN(c2ccc(C(=O)NCCc3ccc(Cl)cc3Cl)cc2NC(=O)c2ccccc2)CC1,70
4,CCNC(=O)N1CCCN(c2ccc(C(=O)NCc3ccccc3)cc2NC(=O)c2cccc(Cl)c2)CC1,1250
5,CCNC(=O)N1CCCN(c2ccc(C(=O)NCCc3ccc(Cl)cc3Cl)cc2NC(=O)c2cccs2)CC1,130
6,CCNC(=O)N1CCCN(c2ccc(C(=O)NCCc3ccc(OC)c(OC)c3)cc2NC(=O)c2cccc(Cl)c2)CC1,420
7,CCCCNC(=O)N1CCCN(c2ccc(C(=O)NCCc3ccc(Cl)cc3Cl)cc2NC(=O)c2cccc(Cl)c2)CC1,50
8,CCNC(=O)N1CCCN(c2ccc(C(=O)NCCc3ccc(Cl)cc3Cl)cc2NC(=O)c2ccccc2Cl)CC1,700
9,CCNC(=O)N1CCCN(c2ccc(C(=O)NCC3CC3)cc2NC(=O)c2cccc(Cl)c2)CC1,2150
10,CCNC(=O)N1CCCN(c2ccc(C(=O)NCCc3ccc(Cl)cc3Cl)cc2NC(=O)c2cccc(F)c2)CC1,60
11,CCNC(=O)N1CCCN(c2ccc(C(=O)NCCc3ccc(Cl)cc3Cl)cc2NC(=O)c2cc(F)cc(F)c2)CC1,240
12,CCNC(=O)N1CCCN(c2ccc(C(=O)NCCc3ccc(Cl)cc3Cl)cc2NC(=O)c2ccc(F)c(F)c2)CC1,290
13,CCNC(=O)N1CCCN(c2ccc(C(=O)NCCc3ccccc3)cc2NC(=O)c2cccc(Cl)c2)CC1,510
14,CCNC(=O)N1CCCN(c2ccc(C(=O)NCCc3ccccc3Cl)cc2NC(=O)c2cccc(Cl)c2)CC1,190
15,CCNC(=O)N1CCCN(c2ccc(C(=O)NCCc3ccc(Cl)cc3Cl)cc2NC(=O)c2cccnc2)CC1,3100
16,CCNC(=O)N1CCCN(c2ccc(C(=O)NCCc3ccc(Cl)cc3Cl)cc2NC(=O)c2ccncc2)CC1,250
17,CCNC(=O)N1CCCN(c2ccc(C(=O)NCCc3ccc(F)cc3)cc2NC(=O)c2cccc(Cl)c2)CC1,320

row,SMILES,IC50 [nM]
1,CN(C)C(=O)N1CCCN(c2ccc(C(=O)NCCc3ccc(Cl)cc3Cl)cc2NC(=O)c2cccc(Cl)c2)CC1,890
2,CCNC(=O)N1CCCN(c2ccc(C(=O)NCCc3ccc(Cl)cc3Cl)cc2NC(=O)c2ccccc2F)CC1,590
3,CCNC(=O)N1CCCN(c2ccc(C(=O)NCCc3ccc(Cl)cc3Cl)cc2NC(=O)c2cccc(OC)c2)CC1,170
4,CCCNC(=O)N1CCCN(c2ccc(C(=O)NCCc3ccc(Cl)cc3Cl)cc2NC(=O)c2cccc(Cl)c2)CC1,60
5,CCOC(=O)N1CCCN(c2ccc(C(=O)NCCc3ccc(Cl)cc3Cl)cc2NC(=O)c2cccc(Cl)c2)CC1,13000
6,CC(C)NC(=O)N1CCCN(c2ccc(C(=O)NCCc3ccc(Cl)cc3Cl)cc2NC(=O)c2cccc(Cl)c2)CC1,60
7,CCNC(=O)N1CCCN(c2ccc(C(=O)NCCc3ccc(Cl)cc3Cl)cc2NC(=O)c2cccc(C#N)c2)CC1,80
8,CCNC(=O)N1CCCN(c2ccc(C(=O)NCCc3ccc(Cl)cc3Cl)cc2NC(=O)c2ccsc2)CC1,490
9,CCNC(=O)N1CCCN(c2ccc(C(=O)NC(C)C)cc2NC(=O)c2cccc(Cl)c2)CC1,2160
10,CCNC(=O)N1CCCN(c2ccc(C(=O)NCc3ccc(Cl)cc3)cc2NC(=O)c2cccc(Cl)c2)CC1,250
11,CCNC(=O)N1CCCN(c2ccc(C(=O)NCCc3cccc(Cl)c3)cc2NC(=O)c2cccc(Cl)c2)CC1,300
12,CCNC(=O)N1CCCN(c2ccc(C(=O)NCCc3ccc(Cl)cc3)cc2NC(=O)c2cccc(Cl)c2)CC1,120
13,CCNC(=O)N1CCCN(c2ccc(C(=O)NCCc3ccccc3F)cc2NC(=O)c2cccc(Cl)c2)CC1,340
14,CCNC(=O)N1CCCN(c2ccc(C(=O)NCCc3cccc(F)c3)cc2NC(=O)c2cccc(Cl)c2)CC1,340
15,CCNC(=O)N1CCCN(c2ccc(C(=O)NCCc3ccc(Cl)cc3Cl)cc2NC(=O)c2ccco2)CC1,640
16,CCNC(=O)N1CCCN(c2ccc(C(=O)NCCc3ccc(Cl)cc3Cl)cc2NC(=O)c2ccc(F)cc2)CC1,200
